According to ChEMBL document CHEMBL1147411, “7-Hydroxynaphthalen-1-yl-urea and -amide antagonists of human vanilloid receptor 1” (Bioorg Med Chem Lett, 2004):

What was measured:
[1] = biological target: T1, Transient receptor potential cation channel subfamily V member 1 (Homo sapiens, UniProt Q8NER1); assay: Binding affinity towards cloned human vanilloid receptor subtype 1 in HEK293 cell membranes using [3H]RTX as radioligand
Outline: (§1)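 Human VR1 stably expressed in HEK293 cells. Membranes were made by homogenizing, spinning at 3000 rpm for 10 min, and spinning the supernatant at 18,000 rpm for 20 min. Binding was 60 min at 37 °C with 0.3–0.6 nM [3H]-RTX in HEPES buffer pH 7.4. Samples were ice-cooled, given α-acid glycoprotein, centrifuged, and the pellet counted. Nonspecific binding used 200 nM unlabeled RTX. Percent inhibition calculated; Ki by Cheng–Prusoff.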

[2] = biological target: T1, Transient receptor potential cation channel subfamily V member 1; assay: Functional antagonistic activity against human vanilloid receptor subtype 1 in HEK293 cell […] as inhibition of agonist-induced increases in intracellular [Ca2+] levels; format: cell-based
Outline: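 Fluo-3/AM-loaded hVR1/HEK cells were read by FLIPR. Cells were incubated with compound, then challenged with capsaicin at a concentration giving ~80% maximal response. IC50 came from the inhibition of the capsaicin-induced Ca2+ rise.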

[3] = biological target: T1, Transient receptor potential cation channel subfamily V member 1; assay: Displacement of [3H]RTX binding to human vanilloid receptor subtype 1 expressed in HEK293 cell membranes at 10 uM; outline: as §1
[4] = biological target: T1, Transient receptor potential cation channel subfamily V member 1; assay: Displacement of [3H]-RTX binding to human vanilloid receptor subtype 1 expressed in HEK293 cell membranes (inactive); outline: as §1
[5] = biological target: T1, Transient receptor potential cation channel subfamily V member 1; assay: Increased [Ca2+] influx in HEK293 cell […] human vanilloid receptor subtype 1; format: functional, cell-based
Outline: (§2)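 hVR1/HEK cells on poly-D-lysine-coated plates were loaded with Fluo-3/AM for 1 h after 2 days. Cells received single compound concentrations, and intracellular Ca2+ was read by FLIPR for 3 min. Capsaicin was then added at […] final to fully activate VR1.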

[6] = biological target: T1, Transient receptor potential cation channel subfamily V member 1; assay: Increased [Ca2+] influx in HEK293 cell […] human vanilloid receptor subtype 1 (inactive); format: functional, cell-based; outline: as §2

T1 sequence (Q8NER1 whole entry): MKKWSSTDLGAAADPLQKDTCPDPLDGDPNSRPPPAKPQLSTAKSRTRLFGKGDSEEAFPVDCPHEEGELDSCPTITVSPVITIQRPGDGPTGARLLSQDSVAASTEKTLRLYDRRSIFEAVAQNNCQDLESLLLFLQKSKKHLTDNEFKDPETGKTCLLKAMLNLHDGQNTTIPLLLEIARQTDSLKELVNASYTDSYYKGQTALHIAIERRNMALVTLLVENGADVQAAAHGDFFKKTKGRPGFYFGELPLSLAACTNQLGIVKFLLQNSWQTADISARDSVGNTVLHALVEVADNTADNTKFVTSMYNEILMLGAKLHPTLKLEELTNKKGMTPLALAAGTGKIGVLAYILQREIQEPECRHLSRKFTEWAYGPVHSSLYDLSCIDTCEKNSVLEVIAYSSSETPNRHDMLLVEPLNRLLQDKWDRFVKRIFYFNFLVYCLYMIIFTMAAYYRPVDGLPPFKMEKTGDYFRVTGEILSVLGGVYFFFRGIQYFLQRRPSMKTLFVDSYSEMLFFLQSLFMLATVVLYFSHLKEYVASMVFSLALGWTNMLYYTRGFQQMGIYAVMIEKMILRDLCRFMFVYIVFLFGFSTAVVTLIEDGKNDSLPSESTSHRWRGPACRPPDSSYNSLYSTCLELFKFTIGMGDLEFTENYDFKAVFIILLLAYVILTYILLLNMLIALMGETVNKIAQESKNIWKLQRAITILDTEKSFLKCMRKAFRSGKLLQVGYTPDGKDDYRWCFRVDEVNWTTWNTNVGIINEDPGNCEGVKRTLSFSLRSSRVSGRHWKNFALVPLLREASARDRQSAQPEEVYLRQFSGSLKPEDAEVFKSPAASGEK

Row | SMILES | Ki [1] [nM] | IC50 [2] [nM] | other results
1 | O=C(Nc1cccc2ccc(O)cc12)c1ccc(Cl)cc1 |  | 320 | inhibition [3]: 28%
2 | O=C(Nc1cccc2ccc(O)cc12)Oc1ccccc1 |  | 6300 | Ki [4]: > 10000 nM
3 | CC(NC(=O)Nc1cccc2ccc(O)cc12)c1ccc(C(F)(F)F)cc1 (stereo not drawn) | 4 |  | 
4 | O=C(NCCc1ccc(Cl)c(Cl)c1)Nc1cccc2ccc(O)cc12 | 1 | 90 | 
5 | Oc1cc2c(cc1O)CN(C(=S)NCCc1ccc(Cl)cc1)CCC2 [CAPSAZEPINE] | 120 | 100 | 
6 | O=C(Cc1ccc(Cl)c(Cl)c1)Nc1cccc2ccc(O)cc12 |  | 770 | 
7 | O=C(NCCSCc1cccc(C(F)(F)F)c1)N1CCSCC1 |  |  | EC50 [5]: 390 nM
8 | CN(Cc1ccccc1)C(=O)Nc1cccc2ccc(O)cc12 |  |  | Ki [4]: > 10000 nM; IC50 [6]: > 10000 nM
9 | O=C(NCc1ccc(F)c(F)c1)Nc1cccc2ccc(O)cc12 | 7 |  | 
10 | O=C(Nc1cccc2ccc(O)cc12)N(Cc1ccccc1)Cc1ccccc1 |  |  | IC50 [6]: > 10000 nM

Further molecules by falling IC50 [2], results first:

Row | Ki [1] [nM] | IC50 [2] [nM] | SMILES | other results
11 |  | 45 | O=C(NCc1ccccc1)Nc1cccc2ccc(O)cc12 | 
12 | 1 | 27 | O=C(NCc1ccc(OC(F)(F)F)cc1)Nc1cccc2ccc(O)cc12 | 
13 | 2.1 | 26 | O=C(NCc1cccc(C(F)(F)F)c1)Nc1cccc2ccc(O)cc12 | 
14 | 9.8 | 21 | O=C(CCc1ccc(Cl)cc1)Nc1cccc2ccc(O)cc12 | 
15 | 4.6 | 17 | O=C(CCc1ccc(Cl)c(Cl)c1)Nc1cccc2ccc(O)cc12 | 
16 | 2 | 15 | O=C(NCc1ccc(Cl)c(Cl)c1)Nc1cccc2ccc(O)cc12 | 
17 | 1 | 4 | O=C(NCc1ccc(C(F)(F)F)cc1)Nc1cccc2ccc(O)cc12 | 
